Results: PubChem BioAssay AID720508 (The Scripps Research Institute Molecular Screening Center, 2013)
The whole screen tested about 370,000 compounds, of which about 500 (0.14%) were called active. This is one part of a sample in which actives are shown more often than they occur. A number with no mark means an inactive call.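 Rule for the calls: active = inhibition above the mean of compounds falling within the control limits plus 3 SD of them (cut at about 14% in these data); inactive = the rest.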

What follows are compounds tested against Fibrinogen beta chain (Homo sapiens) (UniProt P02675) (assay: inhibitors of Tn7 peptide binding to fibrin DD(E), primary screen, biochemical, fluorescence polarization, human fibrin, Tn7 probe (AID 720508;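 note: 0% = plate median of compound wells and 100% = 10 µM Aha-Tn7 peptide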)). Conditions: FP displacement of FITC-Tn7 peptide from fibrin DD(E); at 8.3 µM; stronger effect = higher value; 0% = median of compound wells per plate.
Chain of Fibrinogen beta chain (Homo sapiens) (P02675 whole entry, looked up): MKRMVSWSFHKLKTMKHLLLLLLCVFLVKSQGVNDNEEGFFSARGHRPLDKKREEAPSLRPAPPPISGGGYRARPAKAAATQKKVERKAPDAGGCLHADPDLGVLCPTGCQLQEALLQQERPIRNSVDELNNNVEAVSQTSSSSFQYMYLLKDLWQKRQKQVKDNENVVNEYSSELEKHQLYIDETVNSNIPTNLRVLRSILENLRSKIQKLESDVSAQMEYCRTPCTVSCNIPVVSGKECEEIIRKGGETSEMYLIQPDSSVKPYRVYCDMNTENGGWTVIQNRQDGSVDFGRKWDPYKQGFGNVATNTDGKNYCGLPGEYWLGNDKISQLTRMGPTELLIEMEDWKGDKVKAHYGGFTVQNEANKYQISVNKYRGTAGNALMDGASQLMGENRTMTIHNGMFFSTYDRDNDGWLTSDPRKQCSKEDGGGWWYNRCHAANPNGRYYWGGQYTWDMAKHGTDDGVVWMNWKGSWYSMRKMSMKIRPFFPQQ
Outline: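 Assay system: human fibrin DD(E) protein / Input: 2 µM fibrin DD(E) / Benchmarks: high control of 10 µM Aha-Tn7 peptide / Measured by: fluorescence polarization of the labelled Tn7 tracer / Medium: Tris buffer with calcium and detergent, pH 7.8 / Timing: 10 min compound pre-incubation, 3 h probe incubation at room temperature / Repeats: one replicate per compound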
`COc1cc2nc(CN(C)Cc3ccc(F)cc3)[nH]c(=O)c2cc1OC` gave an inhibition of -5.44%. `Cc1ccccc1-c1csc(C(O)c2cccc(Cl)c2)n1` (stereo not drawn) gave an inhibition of -0.35%. Work on `O=C(CCNS(=O)(=O)c1cccs1)N1CCN(c2ccc(F)cc2)CC1` yielded an inhibition of 3.48%. `CCO[C@H]1OC(C(=O)N2CCN(Cc3ccccc3)CC2)=C[C@@H](c2cn(C(C)=O)c3ccccc23)[C@@H]1CCCO` showed an inhibition of 7%. With `CCC(C(=O)OC)n1cnc2c(oc3ccccc32)c1=O` (stereo not drawn) the inhibition was 6.68%. `Cc1cc(C)n2c(Nc3c(C)cccc3C)c(CCc3ccccc3)nc2n1` gave an inhibition of 10.1%. With `CCOC(=O)c1ccc(NC(=O)c2ccc(NC(=O)C3CCCO3)cc2)cc1` (stereo not drawn) the inhibition was 8.18%. `COc1ccc(-n2c(SCC(=O)Nc3sc4c(c3C#N)CCCC4)nnc2-c2ccc(O)cc2)cc1` showed an inhibition of -4.29%. `N#CCSc1ccccc1NC(=O)CN1C(=O)NC(CCc2ccccc2)C1=O` (stereo not drawn) was tested, and the inhibition was -8.31%. With `COc1ccccc1C(=O)N1CCN=C1SCc1cccnc1` the inhibition was 3.49%. In the case of `C[C@H](CO)N1C[C@H](C)[C@@H](CN(C)S(=O)(=O)c2ccc(F)cc2)Oc2ccc(NC(=O)CCC(F)(F)F)cc2C1=O`, the inhibition is reported as -0.61%. Compound `CCCCOC(=O)NCN1C(=O)C2C3C=CC(C3)C2C1=O` (stereo not drawn) has an inhibition of 12.4%. For `c1cc(-c2nn[nH]n2)ccc1CN1CCCCC1`, the inhibition was 14.4% (active). `Cc1cccc(C)c1Nc1c(-c2ccccc2O)nc2ncccn12` was tested, and the inhibition was 2.35%. For `Brc1ccc(-c2nn[nH]n2)cc1`, the inhibition was -4.35%. Compound `COC(=O)CNc1nc(Cl)nc(N2CCC(C)CC2)n1` has an inhibition of 7.41%. `CCC(c1ccc(NC(=O)OC(C)(C)C)cc1)c1cc(OC)cc(OC)c1` (stereo not drawn) showed an inhibition of -0.44%. Work on `COc1cc(C(=O)NN(CCC#N)C2=NS(=O)(=O)c3ccccc32)cc(OC)c1OC` yielded an inhibition of -4.12%. Compound `Cc1cc(Nc2cccc(F)c2)n2ncnc2n1` has an inhibition of -2.61%. With `Cc1cc2nc3c(=O)n(Cc4ccccc4)c(=O)[nH]c3nc2cc1N` the inhibition was 25.7% (active). `O=C(OCC(=O)N1CCN(C(=O)c2ccco2)CC1)c1ccccc1Cc1ccccc1` gave an inhibition of -2.57%. For `Oc1ccc2ccc3cccc[n+]3c2c1`, the inhibition was 62.8% (active). Compound `C[N+]1(CCNC(=O)/C=N/O)CCCCC1` has an inhibition of 1.46%. With `O=C(NCc1ccccc1)c1cccc(NC(=O)C2CCCCC2)c1` the inhibition was 15.5% (active). Compound `O=C(CSc1nncn1-c1cccnc1)N1CCOCC1` has an inhibition of -3.73%. For `CN(C)S(=O)(=O)c1ccc(N/C=C(\[N+](=O)[O-])S(=O)(=O)c2ccccc2)cc1`, the inhibition was -0.82%. Work on `O=C(Nc1cccc(C(=O)NC2CC2)c1)c1ccc(F)c(S(=O)(=O)N2CCOCC2)c1` yielded an inhibition of 6.51%. Work on `O=C(NCc1ccc(F)cc1F)[C@@H]1CCCN1C(=O)[C@@H]1CCCN1C(=O)c1cccc(Cl)c1` yielded an inhibition of -9.38%. `COc1ccc(S(=O)(=O)N2CCN(C(C)C(=O)Nc3ccc(C(C)C)cc3)CC2)cc1` (stereo not drawn) gave an inhibition of 2.11%. In the case of `OCC1(Cc2ccccc2C(F)(F)F)CCN(Cc2ccncc2)CC1`, the inhibition is reported as -3.68%. For `Cc1nnc(SCC(=O)Nc2ncc3c(n2)CC(C)(C)CC3=O)s1`, the inhibition was 3.19%. In the case of `O=C(c1c(Cl)cccc1Cl)N1CCN(c2cccc3[nH]ccc23)CC1`, the inhibition is reported as 2.06%. `Cc1ccc(S(=O)(=O)N2CCC(C(=O)NCCC3=CCCCC3)CC2)cc1C` showed an inhibition of 0.25%. `CCN(CC)C(=O)CSC(Nc1cccc(F)c1)=C(C#N)C#N` was tested, and the inhibition was 2.96%. Compound `Cc1ccc(S(=O)(=O)c2c[nH]c3ccc(Cl)cc3c2=O)cc1` has an inhibition of -0.42%. Work on `Cn1c(=O)[nH]c(=O)c2c1nc(CN1CCN(c3ccccc3F)CC1)n2CCc1ccccc1` yielded an inhibition of 6.89%. In the case of `O=C(CSc1nnc(-c2ccccn2)n1-c1ccc(Cl)cc1)Nc1ccccc1-c1ccccc1`, the inhibition is reported as 14% (active). For `Nc1nc(Br)c2ccccc2c1-c1ccc(F)cc1`, the inhibition was -1.53%. With `O=C(NNS(=O)(=O)c1ccc(F)cc1)c1ccc([N+](=O)[O-])cc1Cl` the inhibition was 1.43%. For `CC(Oc1ccccc1)C(=O)Nc1oc(-c2ccco2)c(-c2ccco2)c1C#N` (stereo not drawn), the inhibition was 2.07%. For `CC1(C)CC(=O)C(C2c3ccccc3S(=O)(=O)c3ccccc32)C(=O)C1`, the inhibition was 2.44%. For `CC1(C)CC(=O)c2sc(N)nc2C1`, the inhibition was -0.75%. With `COc1ccc(N=Nc2c(-c3ccc(OC)cc3)[nH]oc2=O)cc1` the inhibition was 25.7% (active). In the case of `CCOc1ccc(NC(=O)CCS(=O)(=O)c2ccc3c(c2)CCCN3C(=O)CC)cc1`, the inhibition is reported as -5.9%. For `N#Cc1nc(Cc2cccc3ccccc23)oc1NCc1ccc2c(c1)OCO2`, the inhibition was 4.95%. With `O=S(=O)(c1ccc(-c2ccno2)s1)N1CCCCC1` the inhibition was -8.93%. `C#CCNc1ccc(C(=O)OCC)cc1` was tested, and the inhibition was 26.2% (active). `COc1ccc(N=C2C=CC(=O)O2)cc1` showed an inhibition of -2.28%. In the case of `Cc1ccc(-c2nc(-c3cccnc3)sc2CC(=O)Nc2ccc(C)c(Cl)c2)cc1`, the inhibition is reported as -4.07%. Compound `NC(=O)c1ccc(N2CCCC2)nc1` has an inhibition of 2.52%. For `OC(c1nc2ccc(F)cc2[nH]1)C(O)c1nc2ccc(F)cc2[nH]1` (stereo not drawn), the inhibition was -4.03%. Compound `COc1ccc(C(=O)N(C)Cc2ccc(OC)c(OC)c2OC)cc1S(=O)(=O)N1CCOCC1` has an inhibition of -8.78%. For `O=C(NCc1cccnc1)Nc1ccccc1F`, the inhibition was -2.21%. Work on `O=C(COC(=O)CCOc1ccccc1)Nc1cc(S(=O)(=O)N2CCCCC2)ccc1Cl` yielded an inhibition of 3.01%. In the case of `CC1(C)C/C(=C(/C#N)C(N)=O)CCO1`, the inhibition is reported as -4%. `CCc1nc2c(OCc3ccc(F)c(F)c3)cccn2c1N(C)C(=O)c1ccco1` was tested, and the inhibition was 7.1%. In the case of `COc1cc(C(=S)NC2CCCCC2)ccc1O`, the inhibition is reported as 2.78%. With `COc1cccc2c1C(=O)c1c(O)c3c(c(O)c1C2=O)CC(O)(C(C)=NNC(=O)c1ccc(Cl)c(Cl)c1)CC3OC1CC(N)C(O)C(C)O1` (stereo not drawn) the inhibition was 27% (active).
